Mot1-301 SUMO – SUMOylation pathway inhibition by Mot1-301 growth rescue. growth rescue, % at 18.8 µM. 1% of 320,000 active. S. cerevisiae Mot1-301 growth rescue, ATP luminescence, 38.5C; percent above DMSO median, 100 means doubled;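 active = every valid replicate shows activation above 250% relative to neutral control wells; inactive = the rest, any valid replicate at or below 250%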
JMJD2C inh – inhibitors of human GASC-1 (JMJD2C) demethylase. 0.069% of 330,000 active. Q9H3R0. inhibition, % at 2.35 µM. GST-JMJD2C(1-420) H3K9me3 demethylation, DELFIA europium;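 active = more than half of a compound's replicate wells show inhibition beyond 50%, single wells judged on their own value; inconclusive = some, but no more than half, of replicates pass 50% inhibition; inactive = no replicate passes 50% inhibition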;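 note: signal counts dimethyl H3K9 product captured on neutravidin plate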
Target sequence (Q9H3R0 1-420 limits assumed): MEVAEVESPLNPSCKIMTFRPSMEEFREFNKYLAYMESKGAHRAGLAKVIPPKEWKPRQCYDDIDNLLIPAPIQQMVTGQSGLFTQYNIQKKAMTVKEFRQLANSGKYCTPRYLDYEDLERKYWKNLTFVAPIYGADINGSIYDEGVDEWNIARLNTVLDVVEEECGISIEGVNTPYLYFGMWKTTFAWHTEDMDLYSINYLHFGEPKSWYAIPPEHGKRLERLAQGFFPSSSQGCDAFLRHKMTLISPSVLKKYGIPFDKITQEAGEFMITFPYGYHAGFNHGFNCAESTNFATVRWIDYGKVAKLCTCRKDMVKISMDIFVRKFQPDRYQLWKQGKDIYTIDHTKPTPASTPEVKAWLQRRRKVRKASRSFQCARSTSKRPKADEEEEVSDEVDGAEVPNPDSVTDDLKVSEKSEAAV
T cell modulator – T cell immune modulators affecting CD8 T cell-vesicle binding; 0.068% of 330,000 active; 2C CD8+ T cell-vesicle binding, flow cytometry; active compounds read low; response (vesicle binding), % at 7 µM; AID 2052;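 active = response, share of CD8 T cells binding vesicles, and their 90th percentile fluorescence all below set limits, cut at about 80% in these data, passing the limit was not always enough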;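 note: values below 100% mean blocked vesicle binding to the CD8+ T cells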
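Benchmarks: naked versus QL9-loaded vesicles / Assay system: purified 2C TCR transgenic mouse naive CD8+ T cells / Technique: high-throughput flow cytometry with anti-B7-1 and anti-CD8 staining / Timing: Cell–vesicle co-incubation 1.5 h at 37 °C, staining 20 min on ice / Read-out: percent CD8+ FL2 mean versus row control / Probe or stimulus: QL9-loaded Drosophila micro-vesicles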
HIF act – HIF pathway transcriptional activation; activation, % at 7.5 µM (by protocol); AID 1910; U2OS HRE-luciferase reporter, luminescence; normalized: DMSO 0%, desferrioxamine 100%; 0.32% of 300,000 active;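 active = mean activation of at least 10% of the iron chelator positive control signal, with at least half of replicates also reaching 10%; inconclusive = mean and replicate majority disagree about reaching 10%; inactive = mean and most replicates under 10%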
Yeast Mot1 SUMO – SUMO pathway inhibitors in yeast Mot1-301 growth; shares compounds with Mot1-301 SUMO; S. cerevisiae Mot1-301 galactose growth, ATP luminescence, 24 h; -100 = growth of slx-deleted rescue strain; growth activity, percent, % at 42 µM; 2,300 tested, under 10 active;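 active = Signal drops as the depositor expects, and the fitted half-maximal dose is no more than ten times the top valid tested dose; inconclusive = Poor fit, or a flat curve whose signal drops by 30% to 70%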;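 note: more negative values mean stronger growth rescue toward the control strain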
Numbers stand for hits; – = inactive; ? = inconclusive; · = not tested or not shown; + = active, no number. The list is not random: actives were taken first. Their share in the collection is about 1.4%.

SMILES	Mot1-301 SUMO	JMJD2C inh	T cell modulator	HIF act	Yeast Mot1 SUMO
CCCOC(=O)/C(=C\C=C\c1ccccc1)NC(=O)c1ccccc1	–	–	–	–	·
CCCCCC(=O)Nc1ccc(-c2csc(N)n2)cc1	470.7	–	–	–	–
Cc1ccc(CNC(=O)c2ccc(N3CCC4(CC3)CC(c3cccc(Br)c3)=NO4)c(NC(=O)c3cccc(C)c3)c2)cc1	–	–	–	·	·
COc1cccc(N=Nc2c(=O)[nH]n3c(=O)cc(C)[nH]c23)c1	372	–	–	–	–
CC(C)(c1ccccc1)c1ccc(OCCN2CCOCC2)cc1	443.6	–	–	–	–
Cc1c(C(=O)NC(C)c2ccc(-n3ccnc3)cc2)cccc1[N+](=O)[O-] (centres undefined)	407	–	–	–	–
COc1ccc(NC(=S)Nc2ccccc2OC)c(OC)c1	476	–	–	–	–
COc1ccc(CNC(=S)Nc2ccc(S(N)(=O)=O)cc2)cc1	–	–	–	–	·
Cc1ccc(S(=O)(=O)N2CCOCC2)cc1NC(=O)COC(=O)CNC(=O)c1ccccc1	532	–	–	–	–
COc1ccc(S(=O)(=O)N2CCC(C(=O)NCCC(=O)Nc3ccc(Cl)cc3)CC2)cc1	–	–	–	–	·
O=C(COC(=O)c1cc([N+](=O)[O-])ccc1N1CCOCC1)Nc1cccc(F)c1	694	–	–	–	–
COc1ccccc1-c1sc2ccccc2c1-c1ccc2c(c1)OCO2	998	–	–	–	–
N/C(=N\OC(=O)COc1ccc(Br)cc1)c1cccc([N+](=O)[O-])c1	–	–	–	–	·
Nc1nonc1-n1nnc(C(=O)N/N=C/c2ccccc2Cl)c1COc1ccc(F)cc1	–	–	–	–	·
O=C(CS(=O)c1ccc(C(F)(F)F)cc1[N+](=O)[O-])Oc1ccc(Cl)cc1 (centres undefined)	380	–	–	–	–
CCOc1ccc(NC(=O)CN(C)C(=O)c2ccc(OCc3ccccc3)c(OC)c2)cc1OCC	540.3	?	–	–	–
CCn1c(SCC(=O)Nc2ccc(OCc3ccccc3)cc2)nnc1-c1ccco1	837	–	–	–	–
COc1ccccc1C(=O)COC(=O)c1cc([N+](=O)[O-])ccc1N1CCOCC1	–	–	–	–	·
Cc1nc(CN(C)Cc2nc(Cc3ccccc3Cl)no2)cs1	–	–	–	·	·
CCC(=O)NC(c1ccc(OC)c(OC)c1)c1cc(Cl)c2cccnc2c1O (centres undefined)	·	–	·	–	·
CCCOC(=O)c1ccc(O)c(OC)c1	398	–	–	–	–
Cc1ccc(C2=NN(C(=O)CNCCO)C(c3cccs3)C2)cc1 (centres undefined)	–	–	–	–	·
CCc1ccccc1NC(=S)NNC(=O)c1ccccc1Cl	+	–	–	–	–
CS(=O)(=O)NCc1ccc(C(=O)NC2CCCCC2)cc1	617.4	–	–	–	–
N/C(=N\OC(=O)CCC1CCCC1)c1ccc([N+](=O)[O-])cc1	597	–	–	–	–
SMILES	Mot1-301 SUMO	JMJD2C inh	T cell modulator	HIF act	Yeast Mot1 SUMO
CCCCc1nnc(NC(=O)CSc2nc(O)c(-c3ccccc3)c(=O)[nH]2)s1	631	–	–	–	–
CCCOc1ccc(/C=N/Nc2ccccc2[N+](=O)[O-])c(O)c1	–	–	–	–	·
COc1ccccc1C(=O)NCCC(=O)NCC(c1ccco1)N1CCCC1 (centres undefined)	–	–	–	·	·
CC(=O)Nc1ccccc1-c1nc2cc(C#N)c(C#N)cc2[nH]c1=O	–	–	–	–	·
N=c1ncn(CC(O)CO)c2nc(N3CCOCC3)[nH]c12 (centres undefined)	457	–	–	–	–
Cc1c(C(=O)N2CCCC2)c(S(=O)(=O)Nc2cccc(Br)c2)c(C)n1C	709	–	–	–	–
CCOC(=O)c1c(S(=O)(=O)N2c3ccccc3CC2C)c(C)n(C)c1C (centres undefined)	–	–	–	–	·
O=C(c1ccccc1F)N1CCCc2ccccc21	495	–	–	–	–
Cc1nnc(NC(=O)c2ccc(-c3cccc(C(F)(F)F)c3)o2)s1	+	–	–	·	–
CSc1nsc(SCC(=O)Nc2cccc(NC(C)=O)c2)n1	–	–	–	–	·
COc1ccc(CNC(=O)CNC(=O)c2ccc(C(C)(C)C)cc2)cc1OC	–	–	–	–	·
CN(C(=S)NC1=CCS(=O)(=O)C1)C1CCCCC1	581	–	–	–	–
COc1cccc(NC(=O)CN2C(=O)COc3ccc(S(=O)(=O)N4CCC(C)CC4)cc32)c1	–	–	–	–	·
CN1C(=O)c2cccc3c(Cl)ccc(c23)C1=O	610	–	–	–	–
Cc1ccc(CNC(=O)c2ccc(N3CCC4(CC3)CC(c3ccccc3)=NO4)c(NC(=O)c3cccc(C)c3)c2)cc1	947	–	–	–	–
CCc1nnc(NC(=O)CCNC(=O)c2ccco2)s1	–	–	–	–	·
O=C1N=C(N2CCOCC2)S/C1=C\c1cccnc1	753	–	–	–	–
O=C(O)CC(NC(=O)OCc1ccccc1)c1ccc(Br)cc1 (centres undefined)	585	–	–	–	–
O=S(=O)(Cc1ccccc1)N1CCN(c2ccccc2)CC1	583	–	–	–	–
CCOC(=O)C1=C(C)NC(C)=C(C(=O)OCC)C1C(=O)OC1CCOC1=O (centres undefined)	463	–	–	–	–
Cc1cc(OCC(=O)NCC2CCC(C(=O)O)CC2)c2c(C)c(C)c(=O)oc2c1 (centres undefined)	358	–	–	–	–
CCNc1nc(Oc2ccc(C#N)cc2)cc(C(F)(F)F)n1	–	–	–	–	·
CCCOc1ccc([N+](=O)[O-])c(N)c1	788	–	–	–	–
COc1cccc(CNC(=O)CCS(=O)(=O)c2cccc3nsnc23)c1	–	–	–	–	·
CCCCNc1ncnc2sc3c(c12)CCN(CCC)C3	–	–	–	–	·
SMILES	Mot1-301 SUMO	JMJD2C inh	T cell modulator	HIF act	Yeast Mot1 SUMO
CCOC(=O)c1c(NC(=O)CN2C(=O)C(=O)N(C(C)C)C2=O)sc(C)c1CC	–	–	–	·	·
CCN(CC)S(=O)(=O)c1ccc(S(=O)(=O)N2CCC(C(=O)NC3CCN(Cc4ccccc4)CC3)CC2)cc1	634	–	–	–	–
O=C(NC1CC(=O)N(c2ccc3c(c2)OCCO3)C1)N1CCC(O)CC1 (centres undefined)	·	–	–	–	·
CC(Oc1ccc2ccc(=O)oc2c1)C(=O)NCC1CCC(C(=O)O)CC1 (centres undefined)	–	–	–	–	·
Cc1occc1-c1nnc(SCC(=O)N2CCN(c3ccc(F)cc3)CC2)n1C	–	–	–	–	·
COc1ccc2nc(SCC(=O)N(C)CC(=O)Nc3ccc(F)cc3)[nH]c2c1	558	–	–	–	–
Cn1c(=O)n(C)c2cc(NC(=O)CSc3ccccc3)ccc21	–	–	–	–	·
COc1cccc(/C=C2\NC(=O)NC2=O)c1O	–	–	–	–	·
